Measured values: ChEMBL document CHEMBL1127741, “4-[(Alkylamino)methyl]furo[3,2-c]pyridines: a new series of selective kappa-receptor agonists” (J Med Chem, 1994)

Test system: Mus musculus
Experiment: Antinociceptive activity was measured using the mouse acetylcholine-induced abdominal constriction test following subcutaneous administration of the compound
Type: functional
Conditions: Abdomen, sc
Procedure, shortened: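 Male/female not stated; mice dosed subcutaneously, then challenged with acetylcholine to provoke abdominal constrictions. Inhibition of constrictions scored, and an ED50 (mg/kg, sc) derived for each compound.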

Compared with O=C1CCN(CC2c3ccoc3CCN2C(=O)Cc2ccc(Cl)c(Cl)c2)C1 (stereo unspecified), O=C(Cc1ccc(Cl)c(Cl)c1)N1CCc2occc2C1CN1CC[C@H](O)C1 (single isomer, unassigned) is 19-fold lower in ED50: 19 µg/kg for the first, 1 µg/kg for the second.

O=C(Cc1ccc(Cl)c(Cl)c1)N1CCc2occc2[C@@H]1CN1CC[C@H](O)C1 and O=C(Cc1ccc(Cl)c(Cl)c1)N1CCc2occc2C1CN1CCC(O)C1 (stereo unspecified) are within 1.5-fold of each other in ED50: 1.5 µg/kg for the first, 2 µg/kg for the second.

Compared with O=C(Cc1ccc(Cl)c(Cl)c1)N1CCc2occc2C1CN1CC=CCC1 (stereo unspecified), O=C(Cc1ccc(Cl)c(Cl)c1)N1CCc2occc2[C@H]1CN1CC[C@@H](O)C1 is 7.5-fold higher in ED50: 4 µg/kg for the first, 30 µg/kg for the second.

First: O=C(Cc1ccc(Cl)c(Cl)c1)N1CCc2occc2C1CN1CCCC1 (stereo unspecified)
Second: O=C(Cc1ccc(Cl)c(Cl)c1)N1CCc2c(O)cccc2C1CN1CCCC1 (stereo unspecified)
The ED50 of the first is 10-fold higher: 30 µg/kg for the first, 3 µg/kg for the second.

Compared with Cc1cc2c(o1)CCN(C(=O)Cc1ccc(Cl)c(Cl)c1)C2CN1CCC(O)C1 (stereo unspecified), O=C(Cc1ccc(Cl)c(Cl)c1)N1CCc2c(O)cccc2C1CN1CCC(O)C1 (stereo unspecified) is 7-fold higher in ED50: 12 µg/kg for the first, 84 µg/kg for the second.

O=C(Cc1ccc(Cl)c(Cl)c1)N1CCC2(CC1CN1CCCC1)OCCO2 (stereo unspecified) was tested, and the ED50 was 1 µg/kg.
